Activity calls are given as the source filed them. The rule behind the calls is not given here.
How the values were obtained:
[1] = molecular target: T1, Phosphotyrosine protein phosphatase (Mycobacterium tuberculosis, UniProt A0A045ISB3); assay: Inhibition of Mycobacterium tuberculosis H37Rv His-tagged ptpB expressed in Escherichia coli BL21(DE3) using pNPP as substrate preincubated for 15 mins followed by substrate addition and measured after 15 mins
T1 sequence (A0A045ISB3 whole entry): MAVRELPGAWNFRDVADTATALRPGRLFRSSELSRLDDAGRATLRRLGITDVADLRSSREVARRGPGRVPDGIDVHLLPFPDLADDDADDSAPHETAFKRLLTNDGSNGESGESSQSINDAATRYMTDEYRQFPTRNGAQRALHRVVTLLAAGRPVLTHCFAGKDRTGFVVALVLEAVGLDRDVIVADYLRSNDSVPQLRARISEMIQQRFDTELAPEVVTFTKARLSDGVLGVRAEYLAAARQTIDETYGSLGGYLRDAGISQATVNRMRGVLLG

[2] = molecular target: T2, Phosphotyrosine protein phosphatase (Mycobacterium tuberculosis) (UniProt A0A045ISB3); assay: Inhibition of Mycobacterium tuberculosis H37Rv ATCC 35837 ptpB infected in human THP1 cells assessed as reduction in intracellular bacterial burden at 10 to 80 uM after 72 hrs post infection relative to DMSO-treated control; type: cell-based
T2 sequence (whole entry): T1 sequence (A0A045ISB3 whole entry)
Procedure, shortened: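 PMA-differentiated THP1 cells (1 × 10^6/well, RPMI with 10% FBS and 4 mM L-glutamine) received inhibitor in DMSO, then thawed M. tuberculosis at MOI 1:1. Washed after 3 h; medium and inhibitor renewed at 24 h. At 72 h, lysed in 0.05% SDS; 10-fold dilutions plated in duplicate on 7H10, CFU counted after 3 weeks at 37 °C; triplicate experiments.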

[3] = Inhibition of Mycobacterium tuberculosis H37Rv His-tagged ptpA expressed in Escherichia coli BL21(DE3) using pNPP as substrate preincubated for 15 mins followed by substrate addition and measured after 15 mins
Procedure, shortened: (§1)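 His-tagged MptpA/MptpB expressed in E. coli BL21(DE3); VHR and hPTP1B purified as GST fusions with the tag cleaved. 0.5 μg protein in Tris/BisTris/acetate buffer (pH 7 MptpB, 6.5 MptpA, 6 hPTP1B, 5 VHR) with compound at 0–250 μM, 15 min at room temperature. pNPP added to 0.35 mM for 15 min, quenched with NaOH, read at 405 nm against a pNP curve. No-enzyme blanks.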

[4] = molecular target: T3, Tyrosine-protein phosphatase non-receptor type 1 (Homo sapiens, UniProt P18031); assay: Inhibition of human PTP1B using pNPP as substrate preincubated for 15 mins followed by substrate addition and measured after 15 mins
T3 sequence (P18031 whole entry): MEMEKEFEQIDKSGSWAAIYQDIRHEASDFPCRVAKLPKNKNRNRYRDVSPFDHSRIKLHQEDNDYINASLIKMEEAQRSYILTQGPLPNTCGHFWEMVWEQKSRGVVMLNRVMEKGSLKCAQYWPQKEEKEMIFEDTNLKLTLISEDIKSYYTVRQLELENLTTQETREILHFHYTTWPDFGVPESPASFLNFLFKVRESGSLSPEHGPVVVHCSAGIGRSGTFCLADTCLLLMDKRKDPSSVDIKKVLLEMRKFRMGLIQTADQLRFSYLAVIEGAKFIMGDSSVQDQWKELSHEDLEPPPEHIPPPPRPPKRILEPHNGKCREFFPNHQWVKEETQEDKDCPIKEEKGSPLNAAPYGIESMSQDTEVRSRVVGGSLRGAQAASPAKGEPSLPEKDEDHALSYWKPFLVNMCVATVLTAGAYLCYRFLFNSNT

[5] = molecular target: Dual specificity protein phosphatase 3 (Homo sapiens, UniProt P51452); assay: Inhibition of human VHR using pNPP as substrate preincubated for 15 mins followed by substrate addition and measured after 15 mins; procedure, shortened: as §1
J774.A1 = assay: Cytotoxicity against mouse J774A.1 cells assessed as reduction in cell viability at 50 to 150 uM after 24 hrs by MTT assay; type: cell-based; conditions: j774.a1, 24 h
Procedure, shortened: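 MTT viability assay in J774A.1 cells seeded at 6 × 10^3/well and adhered overnight. Inhibitor in DMSO or DMSO only added for 24 h. MTT (5 mg/mL in PBS) added for 4 h, formazan dissolved in DMSO with Sorensen's glycine buffer, absorbance read at 570 nm.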

Cavia porcellus [6] = assay: Cmax in Dunkin Hartley guinea pig at 2.5 mg/kg, ip after 0.5 hrs post dose; type: ADME, organism-based; parameters: dose 2.5 mg/kg, route intraperitoneal; conditions: in vivo
Cavia porcellus [7] = assay: Half life in Dunkin Hartley guinea pig at 2.5 mg/kg, ip; type: ADME, organism-based; conditions: in vivo
Cavia porcellus [8] = assay: AUCinfinity in Dunkin Hartley guinea pig at 2.5 mg/kg, ip; type: ADME, organism-based; parameters: dose 2.5 mg/kg, time infinity, route intraperitoneal; conditions: in vivo
Cavia porcellus [9] = assay: Cmax in Dunkin Hartley guinea pig at 5 mg/kg, po after 0.25 hrs post dose; type: ADME, organism-based; parameters: dose 5 mg/kg, route oral; conditions: in vivo, BLD = below limit of detection
Cavia porcellus [10] = assay: Half life in Dunkin Hartley guinea pig at 5 mg/kg, po; type: ADME, organism-based; conditions: in vivo, BLD = below limit of detection
Cavia porcellus [11] = assay: AUCinfinity in Dunkin Hartley guinea pig at 5 mg/kg, po; type: ADME, organism-based; parameters: dose 5 mg/kg, time infinity, route oral; conditions: in vivo, BLD = below limit of detection
Cavia porcellus [12] = assay: Oral bioavailability in Dunkin Hartley guinea pig at 5 mg/kg; type: ADME, organism-based; conditions: in vivo
[13] = Selectivity ratio of IC50 for human PTP1B to IC50 for Mycobacterium tuberculosis H37Rv His-tagged ptpB

Sequence of Dual specificity protein phosphatase 3 (P51452 whole entry): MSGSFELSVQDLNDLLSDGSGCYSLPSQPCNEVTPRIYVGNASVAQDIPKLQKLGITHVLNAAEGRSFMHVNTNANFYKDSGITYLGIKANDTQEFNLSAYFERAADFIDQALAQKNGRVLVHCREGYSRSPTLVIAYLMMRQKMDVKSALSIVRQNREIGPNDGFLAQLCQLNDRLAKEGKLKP

For `O=C(O)c1cc(-c2ccccc2)on1`, the IC50 [1] was > 500 µM.

In the case of `COC(=O)c1c(O)cccc1OC/C=C/c1cccc(-c2cc(C(=O)O)no2)c1` [ISOXAZOLECARBOXYLIC ACID], the IC50 [1] is reported as 7 µM and the inhibition [2] is reported as “Active”.

Compound `COc1cccc(-c2c(C(=O)O)noc2-c2ccccc2)c1` has an IC50 [1] of 38 µM.

With `O=C(O)c1noc(-c2ccccc2)c1-c1cccc(-c2cccc(O)c2)c1` the IC50 [3] was 95 µM, the IC50 [4] was > 100 µM and the IC50 [5] was 59 µM.

In the case of `O=C(O)c1noc(-c2ccccc2)c1-c1cccc(-c2cc(Cl)c(O)c(Cl)c2)c1`, the IC50 [3] is reported as 33.7 µM, the IC50 [4] is reported as 127 µM and the IC50 [5] is reported as 10.5 µM. The Activity (J774.A1) was “Non-Toxic”, the Cmax (Cavia porcellus [6]) was 3714 ng/mL and the t1/2 (Cavia porcellus [7]) was 0.7 h. For the same compound, the AUC (Cavia porcellus [8]) was 4968 ng·h/mL, the Cmax (Cavia porcellus [9]) was “Bld” and the t1/2 (Cavia porcellus [10]) was “Bld”. For the same compound, the AUC (Cavia porcellus [11]) was “Bld” and the F (Cavia porcellus [12]) was < 4%.

For `Cc1cc(-c2cccc(-c3c(C(=O)O)noc3-c3ccccc3)c2)cc(C)c1O`, the IC50 [3] was 36 µM, the IC50 [4] was > 100 µM and the IC50 [5] was 23.2 µM. The Cmax (Cavia porcellus [6]) was 197 ng/mL, the t1/2 (Cavia porcellus [7]) was 1.4 h and the AUC (Cavia porcellus [8]) was 399 ng·h/mL. The Cmax (Cavia porcellus [9]) was “Bld”, the t1/2 (Cavia porcellus [10]) was “Bld” and the AUC (Cavia porcellus [11]) was “Bld”. The F (Cavia porcellus [12]) was < 2.5%.

`O=C(O)c1noc(-c2ccccc2)c1-c1ccccc1` showed an IC50 [1] of 17 µM, an IC50 [4] of 100 µM and a Ratio IC50 [13] of 5.9.
